Values after ≈ are worked out from the molar mass of the structure shown. Active and inactive are the calls of the source. The calls are words filed in the database; no cut-off is given here.
What was measured:
Mus musculus = assay: Antiinflammatory activity in mouse assessed as inhibition of carrageenan-induced increase in paw volume at 200 mg/kg administered 1 hr prior to carrageenan challenge measured after 3 hrs relative to control; assay type: functional
In short: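 Mice were fasted 2 h and placed in groups of five. Controls received saline i.p. Phenylbutazone was given at 100 mg/kg i.p., curcumin at 200 mg/kg i.p., and derivatives at 200 mg/kg. After 1 h, 0.1 mL of 1% carrageenan in saline was injected subplantar into the right hind paw. Paw volume was followed by plethysmometer for 3 h, and % inhibition was calculated as (Vc − Vt)/Vc × 100.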

HCT-116 = assay: Cytotoxicity against human HCT116 cells after 24 hrs by MTT assay; assay type: functional, cell-based
In short: (§1)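 The MTT assay seeded 5 × 10⁴ cells per well and grew them 24 h in RPMI 1640 with compound at 2.5–200 µM. Medium without cells was the blank and adriamycin the positive control. MTT was added for 4 h at 37 °C, formazan was solubilised, and absorbance was read at 570 nm. IC50 is the concentration that cuts viability 50% against untreated cells.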

QG-56 = assay: Cytotoxicity against human QG56 cells after 24 hrs by MTT assay; assay type: functional, cell-based; in short: as §1
HeLa = assay: Cytotoxicity against human HeLa cells after 24 hrs by MTT assay; assay type: functional, cell-based; in short: as §1
HepG2 = assay: Cytotoxicity against human HepG2 cells after 24 hrs by MTT assay; assay type: functional, cell-based; in short: as §1
Trichoderma viride [1] = assay: Antifungal activity against Trichoderma viride MTCC 1107 after 48 hrs; assay type: functional; details: MTCC 1107, 48 h
Trichoderma viride [2] = assay: Antifungal activity against Trichoderma viride MTCC 1107 assessed as zone of inhibition at 20 uM after 48 hrs by disc diffusion method; assay type: functional; details: MTCC 1107, 48 h, read-out: IZ
In short: (§2)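 Spores from 4-day potato dextrose agar cultures, suspended in sterile water at 1.5 × 10⁵ CFU/mL. 0.2 mL was spread on potato dextrose agar. 5 mm filter-paper discs soaked with test compound were laid on the lawn. Incubation was 48 h at 28 °C, then the inhibition zone was measured in mm. Fluconazole was the positive control and acetone the negative control.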

Trichoderma viride [3] = assay: Antifungal activity against Trichoderma viride MTCC 1107 assessed as zone of inhibition at 40 uM after 48 hrs by disc diffusion method; assay type: functional; details: MTCC 1107, 48 h, read-out: IZ; in short: as §2
Trichoderma viride [4] = assay: Antifungal activity against Trichoderma viride MTCC 1107 assessed as zone of inhibition at 80 uM after 48 hrs by disc diffusion method; assay type: functional; details: MTCC 1107, 48 h, read-out: IZ; in short: as §2
Curvularia lunata [5] = assay: Antifungal activity against Curvularia lunata MTCC 581 after 48 hrs; assay type: functional; details: MTCC 581, 48 h
Curvularia lunata [6] = assay: Antifungal activity against Curvularia lunata MTCC 581 assessed as zone of inhibition at 20 uM after 48 hrs by disc diffusion method; assay type: functional; details: MTCC 581, 48 h, read-out: IZ; in short: as §2
Curvularia lunata [7] = assay: Antifungal activity against Curvularia lunata MTCC 581 assessed as zone of inhibition at 40 uM after 48 hrs by disc diffusion method; assay type: functional; details: MTCC 581, 48 h, read-out: IZ; in short: as §2
Aspergillus flavus [8] = assay: Antifungal activity against Aspergillus flavus MTCC 1021 after 48 hrs; assay type: functional; details: MTCC 1021, 48 h
Curvularia lunata [9] = assay: Antifungal activity against Curvularia lunata MTCC 581 assessed as zone of inhibition at 80 uM after 48 hrs by disc diffusion method; assay type: functional; details: MTCC 581, 48 h, read-out: IZ; in short: as §2
Aspergillus flavus [10] = assay: Antifungal activity against Aspergillus flavus MTCC 1021 assessed as zone of inhibition at 20 uM after 48 hrs by disc diffusion method; assay type: functional; in short: as §2
Aspergillus flavus [11] = assay: Antifungal activity against Aspergillus flavus MTCC 1021 assessed as zone of inhibition at 40 uM after 48 hrs by disc diffusion method; assay type: functional; details: MTCC 1021, 48 h, read-out: IZ; in short: as §2
Aspergillus flavus [12] = assay: Antifungal activity against Aspergillus flavus MTCC 1021 assessed as zone of inhibition at 80 uM after 48 hrs by disc diffusion method; assay type: functional; details: MTCC 1021, 48 h, read-out: IZ; in short: as §2
Aspergillus niger [13] = assay: Antifungal activity against Aspergillus niger MTCC 1108 after 48 hrs; assay type: functional; details: MTCC 1108, 48 h
Aspergillus niger [14] = assay: Antifungal activity against Aspergillus niger MTCC 1108 assessed as zone of inhibition at 20 uM after 48 hrs by disc diffusion method; assay type: functional; in short: as §2
Aspergillus niger [15] = assay: Antifungal activity against Aspergillus niger MTCC 1108 assessed as zone of inhibition at 40 uM after 48 hrs by disc diffusion method; assay type: functional; in short: as §2
Aspergillus niger [16] = assay: Antifungal activity against Aspergillus niger MTCC 1108 assessed as zone of inhibition at 80 uM after 48 hrs by disc diffusion method; assay type: functional; details: MTCC 1108, 48 h, read-out: IZ; in short: as §2
Escherichia coli [17] = assay: Antimicrobial activity against Escherichia coli ATCC 35218 after 24 hrs by broth micro serial dilution method; assay type: functional; details: ATCC 35218, 24 h
In short: (§3)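 This was broth microdilution in autoclaved Mueller-Hinton broth. 150 µL of compound per well was serially diluted […], and 50 µL of test organism was added. Plates were incubated 24 h at 37 °C and optical density was read.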

Escherichia coli [18] = assay: Antimicrobial activity against Escherichia coli ATCC 35218 assessed as diameter of inhibition zone at 20 uM after 24 hrs by Kirby -Baur disc diffusion method; assay type: functional
In short: (§4)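 Kirby-Bauer disc diffusion was used. Acetone stocks (160 µM) were serially doubled down to 80, 40 and 20 µM. 4 µL of each went onto 5 mm sterile paper discs, which were dried 30 min at 50 °C. Inoculum was 1.5 × 10⁸ CFU/mL diluted to 3 × 10² CFU/mL, and 50 µL was spread on Mueller-Hinton agar. After 24 h at 37 °C the inhibition-zone diameter was measured. Ciprofloxacin served as positive control.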

Escherichia coli [19] = assay: Antimicrobial activity against Escherichia coli ATCC 35218 assessed as diameter of inhibition zone at 40 uM after 24 hrs by Kirby -Baur disc diffusion method; assay type: functional; in short: as §4
Escherichia coli [20] = assay: Antimicrobial activity against Escherichia coli ATCC 35218 assessed as diameter of inhibition zone at 80 uM after 24 hrs by Kirby -Baur disc diffusion method; assay type: functional; details: ATCC 35218, 24 h, read-out: DIZ; in short: as §4
Pseudomonas aeruginosa [21] = assay: Antimicrobial activity against Pseudomonas aeruginosa ATCC 15499 after 24 hrs by broth micro serial dilution method; assay type: functional; details: ATCC 15499, 24 h; in short: as §3
Pseudomonas aeruginosa [22] = assay: Antimicrobial activity against Pseudomonas aeruginosa ATCC 15499 assessed as diameter of inhibition zone at 20 uM after 24 hrs by Kirby -Baur disc diffusion method; assay type: functional; in short: as §4
Pseudomonas aeruginosa [23] = assay: Antimicrobial activity against Pseudomonas aeruginosa ATCC 15499 assessed as diameter of inhibition zone at 40 uM after 24 hrs by Kirby -Baur disc diffusion method; assay type: functional; details: ATCC 15499, 24 h, read-out: DIZ; in short: as §4
Pseudomonas aeruginosa [24] = assay: Antimicrobial activity against Pseudomonas aeruginosa ATCC 15499 assessed as diameter of inhibition zone at 80 uM after 24 hrs by Kirby -Baur disc diffusion method; assay type: functional; details: ATCC 15499, 24 h, read-out: DIZ; in short: as §4
Salmonella typhi [25] = assay: Antimicrobial activity against Salmonella typhi ATCC 23564 after 24 hrs by broth micro serial dilution method; assay type: functional, Salmonella enterica subsp. enterica serovar Typhi; details: Salmonella enterica, ATCC 23564, 24 h
Salmonella typhi [26] = assay: Antimicrobial activity against Salmonella typhi ATCC 23564 assessed as diameter of inhibition zone at 20 uM after 24 hrs by Kirby -Baur disc diffusion method; assay type: functional; details: Salmonella enterica subsp. enterica serovar Typhi
Salmonella typhi [27] = assay: Antimicrobial activity against Salmonella typhi ATCC 23564 assessed as diameter of inhibition zone at 40 uM after 24 hrs by Kirby -Baur disc diffusion method; assay type: functional; details: Salmonella enterica subsp. enterica serovar Typhi
Salmonella typhi [28] = assay: Antimicrobial activity against Salmonella typhi ATCC 23564 assessed as diameter of inhibition zone at 80 uM after 24 hrs by Kirby -Baur disc diffusion method; assay type: functional, Salmonella enterica subsp. enterica serovar Typhi; details: Salmonella enterica, ATCC 23564, 24 h; read-out: DIZ
Bacillus cereus [29] = assay: Antimicrobial activity against Bacillus cereus MTCC 7350 after 24 hrs by broth micro serial dilution method; assay type: functional; details: MTCC 7350, 24 h; in short: as §3
Bacillus cereus [30] = assay: Antimicrobial activity against Bacillus cereus MTCC 7350 assessed as diameter of inhibition zone at 20 uM after 24 hrs by Kirby -Baur disc diffusion method; assay type: functional; in short: as §4
Bacillus cereus [31] = assay: Antimicrobial activity against Bacillus cereus MTCC 7350 assessed as diameter of inhibition zone at 40 uM after 24 hrs by Kirby -Baur disc diffusion method; assay type: functional; in short: as §4
Bacillus cereus [32] = assay: Antimicrobial activity against Bacillus cereus MTCC 7350 assessed as diameter of inhibition zone at 80 uM after 24 hrs by Kirby -Baur disc diffusion method; assay type: functional; details: MTCC 7350, 24 h, read-out: DIZ; in short: as §4
Staphylococcus aureus [33] = assay: Antimicrobial activity against Staphylococcus aureus ATCC 11632 after 24 hrs by broth micro serial dilution method; assay type: functional; details: ATCC 11632, 24 h; in short: as §3
Staphylococcus aureus [34] = assay: Antimicrobial activity against Staphylococcus aureus ATCC 11632 assessed as diameter of inhibition zone at 20 uM after 24 hrs by Kirby -Baur disc diffusion method; assay type: functional; in short: as §4
Staphylococcus aureus [35] = assay: Antimicrobial activity against Staphylococcus aureus ATCC 11632 assessed as diameter of inhibition zone at 40 uM after 24 hrs by Kirby -Baur disc diffusion method; assay type: functional; in short: as §4
Staphylococcus aureus [36] = assay: Antimicrobial activity against Staphylococcus aureus ATCC 11632 assessed as diameter of inhibition zone at 80 uM after 24 hrs by Kirby -Baur disc diffusion method; assay type: functional; details: ATCC 11632, 24 h, read-out: DIZ; in short: as §4

SMILES: COc1cc(/C=C/C(=O)C(/N=N/c2ccc(S(=O)(=O)Nc3cc(C)on3)cc2)=C(O)/C=C/c2ccc(O)c(OC)c2)ccc1O
- inhibition in vivo at 200 mg/kg (Mus musculus): 14.5%
- IC50 (HCT-116): Not Active
- IC50 (QG-56): Not Active
- IC50 (HeLa): > 100 µM
- IC50 (HepG2): Not Active
- MIC (Trichoderma viride [1]): 80 µM (≈ 50.6 µg/mL)
- zone of inhibition at 20 µM (Trichoderma viride [2]): 9 mm
- zone of inhibition at 40 µM (Trichoderma viride [3]): 11 mm
- zone of inhibition at 80 µM (Trichoderma viride [4]): 13 mm
- MIC (Curvularia lunata [5]): 80 µM (≈ 50.6 µg/mL)
- zone of inhibition at 20 µM (Curvularia lunata [6]): 9 mm
- zone of inhibition at 40 µM (Curvularia lunata [7]): 11 mm
- MIC (Aspergillus flavus [8]): 80 µM (≈ 50.6 µg/mL)
- zone of inhibition at 80 µM (Curvularia lunata [9]): 13 mm
- inhibition zone (IZ) (Aspergillus flavus [10]): inactive
- zone of inhibition at 40 µM (Aspergillus flavus [11]): 9 mm
- zone of inhibition at 80 µM (Aspergillus flavus [12]): 10 mm
- MIC (Aspergillus niger [13]): > 80 µM
- inhibition zone (IZ) (Aspergillus niger [14]): inactive
- inhibition zone (IZ) (Aspergillus niger [15]): inactive
- zone of inhibition at 80 µM (Aspergillus niger [16]): 12 mm
- MIC (Escherichia coli [17]): > 80 µM
- diameter of the inhibition zone (DIZ) (Escherichia coli [18]): inactive
- diameter of the inhibition zone (DIZ) (Escherichia coli [19]): inactive
- zone of inhibition at 80 µM (Escherichia coli [20]): 11 mm
- MIC (Pseudomonas aeruginosa [21]): > 80 µM
- diameter of the inhibition zone (DIZ) (Pseudomonas aeruginosa [22]): inactive
- zone of inhibition at 40 µM (Pseudomonas aeruginosa [23]): 9 mm
- zone of inhibition at 80 µM (Pseudomonas aeruginosa [24]): 9 mm
- MIC (Salmonella typhi [25]): > 80 µM
- diameter of the inhibition zone (DIZ) (Salmonella typhi [26]): inactive
- diameter of the inhibition zone (DIZ) (Salmonella typhi [27]): inactive
- zone of inhibition at 80 µM (Salmonella typhi [28]): 9 mm
- MIC (Bacillus cereus [29]): > 80 µM
- diameter of the inhibition zone (DIZ) (Bacillus cereus [30]): inactive
- diameter of the inhibition zone (DIZ) (Bacillus cereus [31]): inactive
- zone of inhibition at 80 µM (Bacillus cereus [32]): 9 mm
- MIC (Staphylococcus aureus [33]): > 80 µM
- diameter of the inhibition zone (DIZ) (Staphylococcus aureus [34]): inactive
- diameter of the inhibition zone (DIZ) (Staphylococcus aureus [35]): inactive
- zone of inhibition at 80 µM (Staphylococcus aureus [36]): 9 mm

Reference: ChEMBL document CHEMBL2384906, “Biological activity, design, synthesis and structure activity relationship of some novel derivatives of curcumin containing sulfonamides” (Eur J Med Chem, 2013)
